# Laboratory results as given in ChEMBL document CHEMBL1122552, “Synthesis and biological evaluation of 6-amino-1H-pyrrolo[3,2-c]pyridin-4(5H)-one (3,7-dideazaguanine)” (1984).
# Tests used:
# AA6 = experiment: Ability to inhibit growth of AA-6 cells (a mutant cell line resistant to 8-azaadenine and lacks […]) was determined; type: functional; details: Cricetulus griseus
# Procedure, shortened: (§1)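 Clonogenic growth assay: log-phase cells trypsinized, diluted in McCoy's 5A with dialyzed fetal calf serum, about 200 cells per dish. Cells were grown at 0.5–3000 μM for 7 days at 37.5 °C in humidified CO2, then fixed in 10% formaldehyde and stained with 0.1% crystal violet. The minimum inhibitory concentration is the lowest tested concentration giving clones of fewer than 50 cells.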
# Mus musculus [1] = experiment: Compound was evaluated for median life span after tumor implantation at a dose of 100 mg/kg; type: functional
# Procedure, shortened: (§2)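 P388 leukemia cells (10^6) implanted ip in groups of 6 CDF1 mice, with 30 untreated controls. Therapy began 24 h later: compound in saline given ip on days 1-5. Recorded median life span in days after implant, T/C %, and body-weight change of treated minus control animals.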
# Mus musculus [2] = experiment: Compound was evaluated for median life span after tumor implantation at a dose of 400 mg/kg; type: functional
# Procedure, shortened: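 P388 leukemia cells (10^6) implanted ip in groups of 6 BDF1 mice, with 30 untreated controls. Therapy began 24 h later: compound in saline given ip on days 1-5. Recorded median life span in days after implant, T/C %, and body-weight change of treated minus control animals.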
# Mus musculus [3] = experiment: Effect on mice inoculated with P388 Lymphocytic leukemia, was studied. Compound dose is 50 mg/kg (Exp-1)Average animal body weight change of test group minus that of control animals.; type: functional
# Procedure, shortened: (§3)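 Experiment 1: P388 cells (10^6) implanted ip in CDF1 mice, 6 per group, 30 untreated controls. Dosing in saline, ip, on days 1-5, starting 24 h after implant. Reported value is the mean body weight change of the treated group minus that of the controls, in g.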
# Mus musculus [4] = experiment: Compound was evaluated for median life span after tumor implantation at a dose of 50 mg/kg; type: functional; procedure, shortened: as §2
# CHO = experiment: Ability to inhibit growth of CHO cells was determined; type: functional; details: Cricetulus griseus; procedure, shortened: as §1
# [5] = Ability to inhibit growth of TG-1 cells (a mutant cell line resistant to 6-thioguanine and lacks hypoxanthine-guanine phosphoribosyltransferase) was determined
# Mus musculus [6] = experiment: Compound was evaluated for value at a dose of 50 mg/kg; type: functional
# Procedure, shortened: (§4)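 Experiment 1: 10^6 P388 cells implanted ip in groups of 6 CDF1 mice, with 30 untreated controls. Therapy began 24 h later: saline solution given ip on days 1-5. Value is T/C, %, of median life span (days postimplant) against untreated controls.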
# Mus musculus [7] = experiment: Compound was evaluated for median life span after tumor implantation at a dose of 200 mg/kg; type: functional; procedure, shortened: as §2
# Mus musculus [8] = experiment: Effect on mice inoculated with P388 Lymphocytic leukemia, was studied. Compound dose is 400 mg/kg (Exp-1)Average animal body weight change of test group minus that of control animals; type: functional
# Coxsackievirus = experiment: The minimum inhibitory concentration required to reduce Coxsackie virus type B4 induced cytopathogenicity in primary rabbit kidney cells by 50%; type: functional
# [9] = system: Vesicular stomatitis virus; experiment: The minimum inhibitory concentration required to reduce VSV induced cytopathogenicity in primary rabbit kidney cells by 50%; type: functional
# Human alphaherpesvirus 1 = experiment: The minimum inhibitory concentration required to reduce HSV-1(KOS) induced cytopathogenicity in primary rabbit kidney cells by 50%; type: functional
# Procedure, shortened: (§5)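 Inhibition of virus-induced cytopathogenicity in primary rabbit kidney cells. The minimal inhibitory concentration (μg/mL) is the one reducing cytopathogenicity by 50%, scored when cytopathogenicity was complete in virus-infected untreated controls. Minimal cytotoxic concentration was taken as the one causing microscopically detectable change in cell morphology; 400 μg/mL was the highest concentration tested.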
# Mus musculus [10] = experiment: Compound was evaluated for value at a dose of 200 mg/kg; type: functional; procedure, shortened: as §4
# Mus musculus [11] = experiment: Compound was evaluated for value at a dose of 100 mg/kg; type: functional; procedure, shortened: as §4
# Human alphaherpesvirus 2 = experiment: The minimum inhibitory concentration required to reduce HSV-2 (G) induced cytopathogenicity in primary rabbit kidney cells by 50%; type: functional; procedure, shortened: as §5
# Mus musculus [12] = experiment: Effect on mice inoculated with P388 Lymphocytic leukemia, was studied. Compound dose is 200 mg/kg (Exp-1)Average animal body weight change of test group minus that of control animals.; type: functional; procedure, shortened: as §3
# Mus musculus [13] = experiment: Compound was evaluated for value at a dose of 400 mg/kg; type: functional
# Procedure, shortened: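 Experiment 2: 10^6 P388 cells implanted ip in groups of 6 BDF1 mice, with 30 untreated controls. Therapy began 24 h later: saline solution given ip on days 1-5. Value is T/C, %, of median life span (days postimplant) against untreated controls.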
# Mus musculus [14] = experiment: Effect on mice inoculated with P388 Lymphocytic leukemia, was studied. Compound dose is 100 mg/kg (Exp-1)Average animal body weight change of test group minus that of control animals.; type: functional; procedure, shortened: as §3
Structure (SMILES),MIC (AA6),Median life span (Mus musculus [1]),Median life span (Mus musculus [2]),Activity (Mus musculus [3]),Median life span (Mus musculus [4]),MIC (CHO),MIC [5],T/C (Mus musculus [6]),Median life span (Mus musculus [7]),Activity (Mus musculus [8]),MIC (Coxsackievirus),MIC [9],MIC (Human alphaherpesvirus 1),T/C (Mus musculus [10]),T/C (Mus musculus [11]),MIC (Human alphaherpesvirus 2),Activity (Mus musculus [12]),T/C (Mus musculus [13]),Activity (Mus musculus [14])
Nc1cc2[nH]ccc2c(O)n1,1000 µM,12.3 days,16.3 days,-0.2 g,11.7 days,1000 µM,1000 µM,108%,12.4 days,-0.7 g,> 400 µg/mL,> 400 µg/mL,> 400 µg/mL,114%,113%,> 400 µg/mL,-1.6 g,126%,-0.6 g
NC(=O)c1ncn([C@@H]2O[C@H](CO)[C@@H](O)[C@H]2O)n1 [RIBAVIRIN],,,,,,,,,,,,,> 400 µg/mL,,,> 400 µg/mL,,,
Nc1ncnc2c1ncn2C[C@H](O)CO [(S)-DHPA],,,,,,,,,,,,,> 400 µg/mL,,,> 400 µg/mL,,,
Nc1cc2[nH]cnc2c(=O)[nH]1 [DEZAGUANINE],500 µM,,,,,10 µM,1500 µM,,,,,,4 µg/mL,,,150 µg/mL,,,
